Laboratory results reported in article PMC4561054 (Drugs in R&D, 2015).
“And” between values parts separate entries of the source, which are not always exact repeats. Equal entries are not always repeated. “Also recorded” adds a separate entry of the source. Where two headings read alike, the source gives them in different places.

Columns and labels:
[1] = cited from earlier work
[2] = cited from earlier work; remark: listed apart in the source
HCV genotype 1 [3] = conditions: COSMOS; simeprevir plus sofosbuvir with or without ribavirin; cited from earlier work
[4] = preclinical studies; cited from earlier work
[5] = assay type: in vivo, human; conditions: for half-life: both, human, plasma, oral, 150 mg, Mean half-life
In short: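 Severe renal impairment (eGFR ≤29 mL/min/1.73 m2) versus matched normal-function subjects (eGFR ≥80), n = 8 each. Oral 150 mg test compound capsule daily, fed, for 7 days; Day 7 dose given after ≥10-h fast plus standard breakfast. Plasma drawn pre-dose Days 5–6 and on Day 7 at 0–72 h; LC-MS/MS. Noncompartmental Cmin, Cmax and AUC24 taken on log scale. Linear mixed-effects model gave LS means and 90 % CI of group difference.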

[6] = cited from earlier work; remark: listed apart in the source
[7] = Safety and tolerability, Study 2; assay type: in vivo, human
In short: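 Non-HCV-infected adults (18–70 y). Severe renal impairment group had MDRD eGFR ≤29 mL/min/1.73 m2 and no dialysis. Controls had eGFR ≥80 and were matched for sex, race, age and BMI. All took 150 mg test compound orally daily, fed, for 7 days. Subject-reported AEs recorded; hematology/biochemistry on Days 1, 3, 5, 7 and 8; urinalysis and ECG on Days 1 and 7.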

plasma proteins = test: Unbound simeprevir in plasma; assay type: in vitro ADME, human
In short: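 Subjects with severe renal impairment or matched normal renal function, given 150 mg test compound orally daily for 7 days. Blood drawn pre-dose and 4 h post-dose. Unbound concentration measured by dialysis, then liquid scintillation counting of spiked tritiated test compound. Mean and SD reported per time point, plus fraction unbound.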

HCV genotype 1 [8] = conditions: treatment-naïve patients, simeprevir plus ribavirin and pegylated interferon, cited from earlier work
[9] = Safety evaluation, Study 1; assay type: in vivo, human
In short: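 Six healthy male nonsmokers (18–55 y) given one oral 200-mg dose of radiolabelled test compound in polyethylene glycol 400, fed. Safety covered subject-reported AEs, hematology, biochemistry, coagulation, urinalysis and electrocardiogram. Descriptive statistics only.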

[10] = 14C-simeprevir mass balance study; assay type: in vivo, human; conditions: as summarised in Discussion
In short: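 Healthy adult males (18–55 y, BMI 18.0–30.0 kg/m2, nonsmokers). Single oral 200-mg dose of 14C-labelled plus unlabelled test compound in polyethylene glycol 400, fed, 1.85 MBq total. Urine pooled at 0–8, 8–16, 16–24, 24–36 and 36–48 h, then every 24 h. Every stool collected until ≥Day 8, <2 % of dose excreted per 24 h, and ≥7 stools. Radioactivity read by […] and expressed as % of dose; six subjects.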

[11] = moderate to severe renal impairment vs healthy, single 400-mg dose
[12] = 14C-daclatasvir excretion study
[13] = renal impairment group, treatment phase
[14] = subject with rhabdomyolysis (also on high-dose fenofibrate), Day 9
[15] = whole study period, six healthy subjects

SMILES: CC(C)OC(=O)[C@H](C)N[P@](=O)(OC[C@H]1O[C@@H](n2ccc(=O)[nH]c2=O)[C@](C)(F)[C@@H]1O)Oc1ccccc1 [sofosbuvir]
- Increase in AUCinf ([1]; mild renal impairment vs normal renal function, single 400-mg dose): 61%
- Increase in AUCinf ([1]; moderate renal impairment vs normal renal function, single 400-mg dose): 107%
- Increase in AUCinf ([1]; severe renal impairment vs normal renal function, single 400-mg dose): 171%
- 14C-sofosbuvir recovered from the urine ([2]; 400-mg 14C-sofosbuvir dose): 80%

SMILES: NC(=O)c1ncn([C@@H]2O[C@H](CO)[C@@H](O)[C@H]2O)n1 [ribavirin]
- Decrease in apparent clearance [1, 11]: 50–75%
- Increase in AUC [1, 11]: two- to three-fold increase
- Radioactivity excreted in the urine ([2]; 600-mg 14C-ribavirin dose): 61%

SMILES: COC(=O)N[C@H](C(=O)N1CCC[C@H]1c1nc(-c2ccc(-c3ccc(-c4c[nH]c([C@@H]5CCCN5C(=O)[C@@H](NC(=O)OC)C(C)C)n4)cc3)cc2)c[nH]1)C(C)C [daclatasvir]
- Increase in AUCinf ([1]; ESRD): ~51%
- Increase in AUCinf ([1]; moderate renal impairment): approximately 18%
- Increase in AUCinf ([1]; severe renal impairment): ~39%
- Recovery from the feces [2, 12]: 88%
- Total radioactivity dose eliminated in urine [2, 12]: 6.6%
- Renal excretion [2]: < 10%

SMILES: COc1ccc2c(O[C@@H]3C[C@H]4C(=O)N[C@]5(C(=O)NS(=O)(=O)C6CC6)C[C@H]5/C=C\CCCCN(C)C(=O)[C@@H]4C3)cc(-c3nc(C(C)C)cs3)nc2c1C [simeprevir]
- SVR rates (HCV genotype 1 [3]): 92–94%
- Tissue distribution [4]: predominately distributed to the liver and intestines with low distribution (similar or less than plasma) to the kidneys
- AUC24h higher in severe renal impairment compared with healthy subjects ([5]; based on LS mean ratio, Day 7): 62%
- Cmax higher in severe renal impairment compared with healthy subjects ([5]; based on LS mean ratio, Day 7): 34%
- half-life ([5]; healthy subjects): 16.7 h
- half-life ([5]; subjects with severe renal impairment): 24 h
- half-life ([6]; HCV-infected subjects with normal renal function): 41 h
- AUC (range of concentrations observed in phase III studies) ([6]; HCV-infected subjects without renal impairment): 4848–449,185 ng·h/mL
- Concentrations in subjects with HCV infection compared with non-HCV-infected subjects [6]: two- to three-fold higher
- Deaths or AEs resulting in permanent premature discontinuation of simeprevir ([7]; Study 2): No deaths or AEs resulting in permanent premature discontinuation of simeprevir occurred
- Severity of most AEs ([7]; Study 2, both groups): grade I or II; also recorded: grade 1 or 2
- Subjects with at least one AE ([7]; control group, treatment phase): 12.5%
- Subjects with at least one AE ([7]; control group, whole study period): 37.5%
- Severity of rhabdomyolysis ([7]; one subject of renal impairment group, also receiving fenofibrate): grade 3
- Subjects with at least one AE [7, 13]: 50%
- Subjects with hyperbilirubinemia [7, 13]: 12.5%
- Subjects with hypertension [7, 13]: 12.5%
- Subjects with increased blood alkaline phosphatase [7, 13]: 12.5%
- Subjects with myalgia [7, 13]: 12.5%
- Subjects with rhabdomyolysis [7, 13]: 12.5%
- Subjects with at least one AE ([7]; renal impairment group, whole study period): 50%
- Relatedness of rhabdomyolysis and myalgia (investigator) ([7]; same subject, also taking high-dose fenofibrate): probably related to simeprevir
- Creatine kinase level [7, 14]: 96.76 μkat/L
- Creatine kinase muscle brain fraction levels [7, 14]: 20.84 µg/L and 19.45 µg/L
- Myoglobin levels [7, 14]: 1200 µg/L and 1475 µg/L and 1476 µg/L
- Mean unbound plasma concentration (plasma proteins; matched healthy subjects, 4 h post-dose, SD 0.2574): 0.2714
- Mean unbound plasma concentration (plasma proteins; matched healthy subjects, pre-dose, SD 0.1567): 0.1142
- Mean unbound plasma concentration (plasma proteins; subjects with renal impairment, 4 h post-dose): 0.4216 (SD 0.3319)
- Mean unbound plasma concentration (plasma proteins; subjects with renal impairment, pre-dose): 0.2892 (SD 0.4411)
- SVR rate (HCV genotype 1 [8]; QUEST-1): 80%
- SVR rate (HCV genotype 1 [8]; QUEST-2): 81%
- Deaths or AEs resulting in permanent premature discontinuation ([9]; Study 1): No deaths or AEs resulting in permanent premature discontinuation from the study occurred
- Dry mouth, subjects [9, 15]: one subject
- Increased ALT and AST levels, subjects [9, 15]: two subjects
- Prolonged aPTT, subjects [9, 15]: two subjects
- Subjects with at least one AE ([9]; whole study period, six healthy subjects, single 200-mg dose): five subjects
- 14C-simeprevir excreted in the urine [10]: < 2%
